The record followed here is ChEMBL document CHEMBL1255240, “The mitochondrion is a site of trypanocidal action of the aromatic diamidine DB75 in bloodstream forms of Trypanosoma brucei” (Antimicrob Agents Chemother, 2008).

The term IC50 denotes the concentration that inhibits the measured activity by half.

The subject of data set [1] is Trypanosoma brucei brucei. Nature of the data set: Antimicrobial activity against Trypanosoma brucei brucei 427 bloodstream form assessed as reduction in mitochondrial membrane potential at 10 uM using rhodamine 123 exclusion test. It is filed as functional, organism-based. The method in brief:
(§1)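 Rat-derived bloodstream cells washed in Tes buffer pH 7.5 (10 mM glucose, 1.0% fatty acid-free BSA) at room temperature. Cells at 10^7/ml pretreated with compound for the stated time, then 250 nM Rh123 for 2 min. Diluted 1:10 and flow cytometry (excitation 507, emission 529 nm) on 20,000 cells. % decrease in mean fluorescence versus untreated cells; at least three independent experiments.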

For data set [2], the system named is Trypanosoma brucei brucei. Nature of the data set: Inhibition of respiration in Trypanosoma brucei brucei 427 bloodstream form mitochondria using glycerol-3-phosphate as substrate at 2 mM. Format: functional. The gist of the method: (§2)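 Bloodstream trypanosomes were taken from infected rat blood and purified on DE52. They were lysed with glass beads, and a mitochondrial fraction was isolated by differential centrifugation at 0–4°C. Mitochondria at 0.8 mg/ml were held in mannitol/HEPES/EGTA/MgSO4 buffer, pH 7.4, without glucose, with 20 mM L-α-glycerol phosphate as substrate. Compound was added after a stable reading (about 2 min), and O2 consumption was recorded by oxygen electrode at 37°C.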

The subject of data set [3] is Trypanosoma brucei brucei. Nature of the data set: Inhibition of respiration in Trypanosoma brucei brucei 427 bloodstream form mitochondria using glycerol-3-phosphate as substrate at 10 uM. It is filed as functional. The method in brief: as §2
Data set [4] has as its system Trypanosoma brucei brucei. The experiment in a line: Antimicrobial activity against Trypanosoma brucei brucei 427 bloodstream form assessed as inhibition of mitochondrial ATPase activity at 50 uM after 10 mins. Format: functional. The gist of the method:
(§3)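 Bloodstream-form mitochondrial fraction, 100 μg protein, in 20 mM Tris-HCl pH 7.4 with 15 mM KH2PO4, 0.6 M sorbitol, 10 mM MgSO4 and 2.5 mg/ml fatty acid-free BSA. Pre-incubated 10 min on ice with compound (final 10, 50 or 100 μM; oligomycin 50 μM pretreatment where combined), then 0.20 mM ATP for 30 min at 30°C. Perchloric acid quench; remaining ATP by luciferase against a standard curve, blank subtracted. Activity relative to untreated control (100%). Duplicates; three independent experiments.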

The test system of data set [5] is Trypanosoma brucei brucei. The experiment in a line: Antimicrobial activity against Trypanosoma brucei brucei 427 bloodstream form assessed as reduction in mitochondrial membrane potential at 10 uM after 5 mins using rhodamine 123 exclusion test relative to control. It is filed as functional. On the set-up: scale not given: the % may be the effect or the level left. The gist of the method: as §1

Data set [6] relates to Trypanosoma brucei brucei. The experiment in a line: Antimicrobial activity against Trypanosoma brucei brucei 427 bloodstream form assessed as reduction in mitochondrial membrane potential at 10 uM after 1 min using rhodamine 123 exclusion test. Format: functional. On the set-up: scale not given: the % may be the effect or the level left. The method in brief: as §1
Data set [7] is described as follows: Drug uptake in Trypanosoma brucei brucei 427 bloodstream form mitochondria at 100 uM after 5 mins by fluorescence microscopy. Format: ADME. The method in brief:
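Living cells (10^6/ml) loaded with 25 nM MitoTracker Red CMXRos for 30 min at 37°C, washed, then given 100 μM compound for 5 min. Immobilised in 1.5% agarose (3.0% mixed 1:1) on a cold slide. Viewed with a DAPI-FITC-Texas Red triple filter; pink overlap taken as mitochondrial colocalisation.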

Data set [8] has as its system Trypanosoma brucei brucei. Nature of the data set: Antimicrobial activity against Trypanosoma brucei brucei 427 bloodstream form assessed as reduction in mitochondrial membrane potential at 1 uM after 1 min using rhodamine 123 exclusion test. It is filed as functional, organism-based. The method in brief:
as §1

For data set [9], the system named is Trypanosoma brucei brucei. The experiment in a line: Antimicrobial activity against Trypanosoma brucei brucei 427 bloodstream form assessed as inhibition of mitochondrial ATPase activity at 100 uM after 10 mins. Format: functional. On the set-up: scale not given: the % may be the effect or the level left. The gist of the method: as §3
Data set [10] deals with Trypanosoma brucei brucei. Nature of the data set: Antimicrobial activity against Trypanosoma brucei brucei 427 bloodstream form assessed as inhibition of glucose-dependent cellular respiration at 300 uM. It is filed as functional, organism-based. The method in brief: (§4)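 Bloodstream trypanosomes from infected rat blood, DE52-purified, washed once in mannitol-based buffer pH 7.4 (220 mM mannitol, 25 mM HEPES, 2 mM EGTA, 5 mM MgSO4) with 20 mM glucose. O2 uptake of 2.0 × 10^6 cells/ml recorded with an oxygen electrode at 37°C. % inhibition from the rates just before vs after compound addition. Two independent experiments.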

The nature of data set [11]: Drug uptake in Trypanosoma brucei brucei 427 bloodstream form kinetoplast at 1 uM after 5 mins by fluorescence microscopy. It is filed as ADME. The gist of the method:
(§5)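 Cells (about 10^6) incubated with 1.0 μM compound in cBMEM (MEM-based, 10% heat-inactivated FBS) at 37°C, 5% CO2. Aliquots taken at set times, pelleted, and dried films examined by UV fluorescence microscopy. Intrinsic blue fluorescence (excitation 365, emission 465 nm) scored in nucleus and kinetoplast.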

For data set [12], the system named is Trypanosoma brucei brucei. The experiment in a line: Inhibition of respiration in Trypanosoma brucei brucei 427 bloodstream form mitochondria using glycerol-3-phosphate as substrate at 600 uM. It is filed as functional. The gist of the method: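 Mitochondrial fraction from rat-derived bloodstream cells, prepared by glass-bead lysis and differential centrifugation (12,000 × g pellet) at 0–4°C. Suspended to 0.8 mg/ml in glucose-free mannitol buffer pH 7.4 with 20 mM L-α-glycerol phosphate as substrate. O2 uptake by oxygen electrode at 37°C; compound added after a stable reading (about 2 min) and recording continued several minutes.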

The test system of data set [13] is Trypanosoma brucei brucei. Nature of the data set: Antimicrobial activity against Trypanosoma brucei brucei 427 bloodstream form assessed as inhibition of mitochondrial ATPase activity pretreated with oligomycin for 10 mins. It is filed as functional. The gist of the method: as §3
Data set [14] has as its system Trypanosoma brucei brucei. Nature of the data set: Antimicrobial activity against Trypanosoma brucei brucei 427 bloodstream form assessed as inhibition of mitochondrial ATPase activity 10 uM after 10 mins. Details: scale not given: the % may be the effect or the level left. Format: functional. The method in brief: as §3
Data set [15] deals with Trypanosoma brucei brucei. Nature of the data set: Antimicrobial activity against Trypanosoma brucei brucei 427 bloodstream form assessed as inhibition of glucose-dependent cellular respiration. Format: functional, organism-based. The gist of the method:
as §4

A short description of data set [16]: Drug uptake in Trypanosoma brucei brucei 427 bloodstream form nucleus at 1 uM after 5 mins by fluorescence microscopy. It is filed as ADME. The method in brief:
as §5

Data set [17] has as its system Trypanosoma brucei brucei. Nature of the data set: Antimicrobial activity against Trypanosoma brucei brucei 427 bloodstream form assessed as reduction in mitochondrial membrane potential at 4 uM after 10 mins using rhodamine 123 exclusion test relative to control. It is filed as functional. Details: scale not given: the % may be the effect or the level left. The method in brief: as §1

Data set [18] relates to Trypanosoma brucei brucei. Nature of the data set: Antimicrobial activity against Trypanosoma brucei brucei 427 bloodstream form assessed as reduction in mitochondrial membrane potential at 4 uM after 1 min using rhodamine 123 exclusion test. Format: functional. Details: scale not given: the % may be the effect or the level left. The method in brief:
as §1

Data set [19] has as its system Trypanosoma brucei brucei. The experiment in a line: Antimicrobial activity against Trypanosoma brucei brucei 427 bloodstream form assessed as reduction in mitochondrial membrane potential at 10 uM after 10 mins using rhodamine 123 exclusion test relative to control. It is filed as functional. On the set-up: scale not given: the % may be the effect or the level left. The method in brief: as §1

Activity calls are given as the source filed them. The rule behind the calls is not given here.

On to `CCCCCC[C@H]1C(=O)O[C@H](C)[C@H](NC(=O)c2cccc(NC=O)c2O)C(=O)O[C@@H](C)[C@@H]1OC(=O)CC(C)C`, for which, in data set [1], the result was inactive.
As to `O=C(NO)c1ccccc1O`, the inhibition entry in data set [2] and in data set [3] was “Active” in each case.
On to `N#CC(C#N)=NNc1cccc(Cl)c1` [CARBONYL CYANIDE M-CHLOROPHENYLHYDRAZONE], for which the outcome in data set [4] was inactive. For the same compound, the Activity was 51% in data set [5] and 36% in data set [6].
As for `N=C(N)c1ccc(-c2ccc(-c3ccc(C(=N)N)cc3)o2)cc1` [FURAMIDINE], the Drug uptake result in data set [7], in data set [11] and in [16] was “Active” each time. The Activity in [4] amounted to 47%; in [9] it was 47%; in [14], 20%; in data set [6] it was 57%. Further, the outcome in [8], in data set [10] and in data set [13] was Active. In addition, the inhibition result in data set [12] was “inactive”. Further, the IC50 in data set [15] came to 20 µM.
Turning to `CC[C@H]1/C=C/C=C/C[C@@H](C)[C@H](O)[C@@](C)(O)C(=O)[C@@H](C)[C@H](O)[C@@H](C)C(=O)[C@@H](C)[C@H](O)[C@@H](C)/C=C/C(=O)O[C@@H]2[C@H](C)[C@H](CC1)O[C@]1(CC[C@H](C)[C@H](C[C@@H](C)O)O1)[C@H]2C` [OLIGOMYCIN], the figures for the Activity in data set [4], in data set [17] and in [18] were 30%, 50% and 23%, respectively.
As to `CC(C)[C@@H]1NC(=O)[C@H](C)OC(=O)[C@@H](C(C)C)NC(=O)[C@@H](C(C)C)OC(=O)[C@H](C(C)C)NC(=O)[C@H](C)OC(=O)[C@@H](C(C)C)NC(=O)[C@@H](C(C)C)OC(=O)[C@H](C(C)C)NC(=O)[C@H](C)OC(=O)[C@@H](C(C)C)NC(=O)[C@@H](C(C)C)OC1=O` [VALINOMYCIN], the Activity in data set [19] was found to be 70%.
